Published values from different studies.
Protocols differ between the studies behind these lines.
Target: Serine/threonine-protein kinase 10 (STK10, Homo sapiens, UniProt O94804)

SMILES	effect on	technique	concentration	remaining binding [%]
N[C@H]1CCN(c2nccc(-c3cnn4ncccc34)n2)C1	binding		1 µM	98
CCCOc1ccc([C@H]2[C@H](C(=O)O)[C@@H](c3ccc4c(c3)OCO4)CN2CC(=O)Nc2c(CC)cccc2CC)cc1	cell-free assay	competition with immobilised ligand	1 µM	97
CN(C)c1ncc(F)c(-c2cnn3ncccc23)n1	binding		1 µM	42
O=C(NCCCN1CCOCC1)c1ccc(Nc2nccc(-c3cc4ccccc4s3)n2)cc1	binding	competition with immobilised ligand	1 µM	94
COc1ccnn2ncc(-c3ccnc(N(C)C)n3)c12	binding		1 µM	95
O=C(c1ccc(Nc2nccc(-c3cc4ccccc4s3)n2)cc1)N1CCC(N2CCCC2)CC1	binding	competition with immobilised ligand	1 µM	58
CC(=O)N1CCC(c2ccc(C(=O)NC3=NCCN3)cc2C(F)(F)F)CC1	cell-free assay	competition with immobilised ligand	1 µM	100
C[C@@H]1CCN(c2nccc(-c3cnn4ncccc34)n2)C1	binding		1 µM	98
CC(C)CC(=O)N1CCc2nc(-c3ccc(Br)cc3)nc(N(C)Cc3ccccc3)c2C1	cell-free assay	competition with immobilised ligand	0.1 µM	100
COc1cnc(Nc2cccc(S(N)(=O)=O)c2)nc1N1CCN(c2ccccc2)CC1	binding	competition with immobilised ligand	1 µM	100
Cc1c(NC(=O)c2cc(C(N)=O)nc3cc(F)ccc23)c(C(F)(F)F)nn1Cc1ccc(C(C)(C)C)cc1	cell-free assay	competition with immobilised ligand	1 µM	88
FC(F)(F)Oc1cccc(-c2cnc3ccc(-c4ccncc4)nn23)c1	binding	competition with immobilised ligand	5 µM	0.3
COc1ncc2cc3ccccc3nc2c1C#N	cell-free assay	competition with immobilised ligand	5 µM	100
CCN1CCN(Cc2ccc(C(=O)Nc3ccc(C)c(Oc4ccc5c(c4)CC(=O)N5)c3)cc2C(F)(F)F)CC1	binding	competition with immobilised ligand	1 µM	3.2
O=C(NCC1CCOCC1)c1n[nH]cc1NC(=O)c1c(F)cccc1F	binding	competition with immobilised ligand	1 µM	100
CS(=O)(=O)c1cc(C2(NC(=O)c3cncc4c3cnn4-c3ccc(F)cc3)CC2)ccn1	cell-free assay	competition with immobilised ligand	1 µM	99
CN(C)c1nccc(-c2cnn3ncccc23)n1	binding		1 µM	100
Cc1cnc(Nc2ccc(C(=O)N3CCC(N4CCCC4)CC3)cc2)nc1-c1cc2ccccc2s1	binding	competition with immobilised ligand	1 µM	14
CN(C)C(=O)Cn1cc(-c2nc([C@@](C)(c3ccc(-c4cnc(N)nc4)cc3)C3CC3)no2)cn1	cell-free assay	competition with immobilised ligand	1 µM	89
CC1CCCN1c1nccc(-c2cnn3ncccc23)n1 (centres unmarked)	binding		1 µM	96
